The source made the active and inactive calls. The calls are words filed in the database; no cut-off is given here.

The results in this text go back to ChEMBL document CHEMBL1687715, “Therapeutic activity of an anti-idiotypic antibody-derived killer peptide against influenza A virus experimental infection” (Antimicrob Agents Chemother, 2008).

In data set [1] the test system is Influenza A virus. In words: Antiviral activity against Influenza A virus/NWS/1933(H1N1) infected in BALB/c mouse assessed as survival rate at 2 mg, ip administered once daily for 10 days and dosed 30 mins post infection. Format: functional, Influenza A virus (A/NWS/1933(H1N1)). The procedure, abridged:
(§1)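 Male BALB/c mice, 4 weeks old, 10 per group. Given i.p. in 100 μl 0.9% NaCl once daily from 30 min post-challenge through the next 10 days; diluent for placebo. Survival was checked daily for 30 days, and day-30 survivors were counted as cured. Curves were compared by log-rank test. Four experiments were run.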

Data set [2] relates to Influenza A virus. Kind of data set: Antiviral activity against Influenza A virus/NWS/1933(H1N1) infected in BALB/c mouse assessed as reduction in mortality rate at 2 mg, ip administered once daily for 10 days and dosed 30 mins post infection relative to untreated control. The format is functional, Influenza A virus (A/NWS/1933(H1N1)). The procedure, abridged: (§2)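 BALB/c males, 4 weeks old, about 20 g, 10 per group, randomised. Daily i.p. treatment (50 or 100 μg/mouse, or 2 mg/mouse) in 100 μl 0.9% NaCl, starting 30 min after intranasal challenge and repeated for the next 10 days. Placebo was diluent. Mortality rate ratio versus placebo was derived by proportional hazards regression, with 95% CI.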

The test system of data set [3] is Influenza A virus. In words: Antiviral activity against Influenza A virus/parrot/Ulster/73(H7N1) infected in LLC-MK2 cells assessed as of reduction in optical density values at 4 ug/ml using human RBCs by hemadsorption assay. Format: functional, organism-based. The following applies: A/parrot/Ulster/73(H7N1), Erythrocyte.
The subject of data set [4] is Influenza A virus. In words: Antiviral activity against Influenza A virus/parrot/Ulster/73(H7N1) infected in MDCK cells assessed as of reduction in optical density values at 4 ug/ml using human RBCs by hemadsorption assay. Format: functional, organism-based. The settings on record: A/parrot/Ulster/73(H7N1), Erythrocyte.
Data set [5] concerns LLC-MK2. In words: Cytotoxicity against monkey LLC-MK2 cells assessed as effect on cell viability at 4 ug/ml. The format is cell-based, Macaca mulatta. The following applies: rhesus monkey. The procedure, abridged: (§3)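 Uninfected confluent monolayers were exposed to 4 μg/ml or left untreated. Viability was assessed by dye exclusion and MTT assay. DNA and RNA synthesis were measured by 48 h labelling with 10 μCi/ml [3H]thymidine or [3H]uridine, followed by counting of trichloroacetic acid-insoluble radioactivity.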

Data set [6] deals with LLC-MK2. Kind of data set: Cytotoxicity against monkey LLC-MK2 cells assessed as effect on DNA synthesis at 4 ug/ml. The settings on record: rhesus monkey. The format is cell-based, Macaca mulatta. Summed up: as §3
For data set [7], the system named is LLC-MK2. Kind of data set: Cytotoxicity against monkey LLC-MK2 cells assessed as effect on RNA synthesis at 4 ug/ml. Format: cell-based, Macaca mulatta. The following applies: rhesus monkey. The procedure, abridged: as §3
Data set [8] deals with MDCK. In words: Cytotoxicity against MDCK cells assessed as effect on cell viability at 4 ug/ml. The format is cell-based, Canis lupus familiaris. The settings on record: dog. The procedure, abridged:
as §3

For data set [9], the system named is MDCK. In words: Cytotoxicity against MDCK cells assessed as effect on DNA synthesis at 4 ug/ml. Format: cell-based, Canis lupus familiaris. The following applies: dog. Summed up:
as §3

Data set [10] deals with MDCK. Kind of data set: Cytotoxicity against MDCK cells assessed as effect on RNA synthesis at 4 ug/ml. Format: cell-based, Canis lupus familiaris. The following applies: dog. The procedure, abridged: as §3
For data set [11], the system named is Influenza A virus. In words: Antiviral activity against Influenza A virus/NWS/1933(H1N1) infected in BALB/c mouse assessed as reduction in mortality rate at 50 ug, ip administered once daily for 10 days and dosed 30 mins post infection relative to untreated control. The format is functional, organism-based. The following applies: Influenza A virus (A/NWS/1933(H1N1)). The procedure, abridged: as §2

Data set [12] deals with Influenza A virus. Kind of data set: Antiviral activity against Influenza A virus/NWS/1933(H1N1) infected in BALB/c mouse assessed as survival rate at 50 ug, ip administered once daily for 10 days and dosed 30 mins post infection. The format is functional, organism-based. The settings on record: Influenza A virus (A/NWS/1933(H1N1)). The procedure, abridged: as §1
Data set [13] concerns Mus musculus. In words: Toxicity in Influenza A virus/NWS/1933(H1N1) infected in BALB/c mouse assessed as effect on motor activity at 100 ug, ip administered once daily for 10 days and dosed 30 mins post infection. The settings on record: in vivo. The format is organism-based.
Data set [14] concerns Mus musculus. In words: Toxicity in Influenza A virus/NWS/1933(H1N1) infected in BALB/c mouse assessed as weight loss at 100 ug, ip administered once daily for 10 days and dosed 30 mins post infection. The format is organism-based. The following applies: in vivo.
Data set [15] relates to Influenza A virus. In words: microbe, parasite or virus in culture. Format: functional, organism-based. The following applies: LLC-MK2, 24 h.
Data set [16] deals with Influenza A virus. Kind of data set: microbe, parasite or virus in culture. The format is functional. The following applies: LLC-MK2, 2 h.
The subject of data set [17] is Influenza A virus. In words: microbe, parasite or virus in culture. The format is functional. The settings on record: LLC-MK2, 2 h. This is another data set of the same source.
Data set [18] deals with Influenza A virus. Kind of data set: microbe, parasite or virus in culture. Format: functional. The settings on record: LLC-MK2, 6 h.
Data set [19] deals with Influenza A virus. Kind of data set: microbe, parasite or virus in culture. Format: functional. The following applies: LLC-MK2, 6 h. This is another data set of the same source.
Data set [20] deals with Influenza A virus. Kind of data set: microbe, parasite or virus in culture. The following applies: LLC-MK2, 6 h. The format is functional. This is another data set of the same source.
In data set [21] the test system is Influenza A virus. Kind of data set: microbe, parasite or virus in culture. Format: functional. The following applies: LLC-MK2, 8 h.
Data set [22] concerns Influenza A virus. Kind of data set: microbe, parasite or virus in culture. The format is functional. The following applies: LLC-MK2, 8 h. The source holds these as a separate data set.
Data set [23] deals with Influenza A virus. In words: microbe, parasite or virus in culture. The format is functional. The following applies: LLC-MK2, 8 h. This is another data set of the same source.
The test system of data set [24] is Influenza A virus. In words: microbe, parasite or virus in culture. The format is functional. The settings on record: LLC-MK2, 8 h. This is another data set of the same source.
In data set [25] the test system is Influenza A virus. Kind of data set: microbe, parasite or virus in culture. Format: functional. The settings on record: LLC-MK2, 4 h.
The subject of data set [26] is Influenza A virus. In words: microbe, parasite or virus in culture. The format is functional. The settings on record: LLC-MK2, 6 h. The source holds these as a separate data set.
Data set [27] has as its system Influenza A virus. In words: microbe, parasite or virus in culture. The format is functional. The settings on record: LLC-MK2, 4 h. The source holds these as a separate data set.
In data set [28] the test system is Influenza A virus. In words: microbe, parasite or virus in culture. The format is functional. The following applies: LLC-MK2, 6 h. This is another data set of the same source.
For data set [29], the system named is Influenza A virus. In words: Antiviral activity against Influenza A virus/NWS/1933(H1N1) infected in BALB/c mouse assessed as survival rate at 100 ug, ip administered once daily for 10 days and dosed 30 mins post infection. The format is functional, Influenza A virus (A/NWS/1933(H1N1)). The procedure, abridged: as §1
Data set [30] deals with Influenza A virus. In words: Antiviral activity against Influenza A virus/NWS/1933(H1N1) infected in BALB/c mouse assessed as reduction in mortality rate at 100 ug, ip administered once daily for 10 days and dosed 30 mins post infection relative to untreated control. Format: functional, Influenza A virus (A/NWS/1933(H1N1)). Summed up:
as §2

Data set [31] relates to Influenza A virus. In words: Antiviral activity against Influenza A virus/NWS/1933(H1N1) infected in BALB/c mouse assessed reduction in viral load in lung at 100 ug, ip measured after 6 days postinfection relative to untreated control. Format: functional, Influenza A virus (A/NWS/1933(H1N1)). Summed up:
(§4)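 Groups of 5 infected BALB/c mice, dosed i.p. daily, were killed on day 6 p.i. Each lung was weighed and homogenised in RPMI 1640. Titre was by TCID50 on MDCK monolayers: 10-fold dilutions, eight wells each, 3 days, cytopathic effect scored. Expressed per gram of lung; five homogenates per group, mean ± SD.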

Data set [32] concerns Influenza A virus. Kind of data set: Antiviral activity against Influenza A virus/NWS/1933(H1N1) infected in BALB/c mouse assessed reduction in viral load in lung at 50 ug, ip measured after 6 days postinfection relative to untreated control. Format: functional, organism-based. The settings on record: Influenza A virus (A/NWS/1933(H1N1)). The procedure, abridged: as §4
The subject of data set [33] is Mus musculus. Kind of data set: Toxicity in Influenza A virus/NWS/1933(H1N1) infected BALB/c mouse assessed as incidence of mouse death at 100 ug, ip administered once daily for 10 days and dosed 30 mins post infection. The format is organism-based. The settings on record: in vivo.

As for `NC12CC3CC(CC(C3)C1)C2` [AMANTADINE], the Survival in the data set on Influenza A virus [1] stood at 50%. Also, the “inhibition (INH)” value in the data set on Influenza A virus [2] was 77%.
As usually defined, the inhibition is the drop in the measured response relative to a control, in per cent. As a reminder, the EC50 is the midpoint of the concentration-response curve. H-AKVTMTCSAS-OH: the inhibition entry in the data set on Influenza A virus [3] and in the data set on Influenza A virus [4] was “Active” each time. Further, the Activity entry in the data set with LLC-MK2 [5], in the data set with LLC-MK2 [6], with LLC-MK2 [7], in the data set with MDCK [8], in the data set with MDCK [9] and with MDCK [10] was “Non-toxic” throughout. In addition, the Activity entry in the data set with Mus musculus [13], in the data set on Mus musculus [14] and with Mus musculus [33] was “Non-toxic” throughout. Moreover, the result in the data set on Influenza A virus [11] and in the data set with Influenza A virus [12] was inactive. In addition, the concentration giving a half-maximal response (EC50) with Influenza A virus [15] came to 2690 nM. Further, the inhibition at 4 µg/mL worked out at 59.1% in the data set on Influenza A virus [16]; 96.3% in the data set with Influenza A virus [17]; 88.9% in the data set on Influenza A virus [18]; 76.9% in the data set with Influenza A virus [19]; 86.1% with Influenza A virus [20]; 71.2% in the data set with Influenza A virus [21]. In addition, the inhibition at 4 µg/mL is 46.5% in the data set with Influenza A virus [22]; 93.6% in the data set on Influenza A virus [23]; 26.8% in the data set with Influenza A virus [24]; 62.4% in the data set with Influenza A virus [25]; 65.2% with Influenza A virus [26]; 45.1% with Influenza A virus [27]. The molecule also came in with an inhibition at 4 µg/mL in the data set on Influenza A virus [28] of 49.7%. The Survival with Influenza A virus [29] is listed as 50%. Also, in the data set with Influenza A virus [30], the “inhibition (INH)” value came out at 72%. For the same molecule, the “fold change (FC)” value in the data set on Influenza A virus [31] is reported as 2. Further, the outcome in the data set with Influenza A virus [32] was Active.
